Assay results: ChEMBL document CHEMBL1153856, “Synthesis and spectral characterization of a new class of N-(N-methylpiperazinoacetyl)-2,6-diarylpiperidin-4-ones: antimicrobial, analgesic and antipyretic studies” (2009)
≈ marks a conversion by molar mass, not a printed value.

Columns and labels:
Format in all cases: functional
Staphylococcus aureus = test: Antimicrobial activity against Staphylococcus aureus after 24 hrs by twofold serial dilution method
Method in brief: (§1)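 Twofold serial broth dilution in nutrient broth at pH 7.4 ± 0.2. Compound stocks were 1 mg/mL in DMSO, diluted 1:5 into seeded broth, then six serial dilutions. Inocula came from 24 h nutrient-agar cultures, final 10⁵ cfu/mL. Incubation was 37 ± 1 °C for 24 h, with growth and solvent controls. MIC was read visually; ciprofloxacin was the standard.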

Escherichia coli = test: Antimicrobial activity against Escherichia coli after 24 hrs by twofold serial dilution method; method in brief: as §1
Pseudomonas aeruginosa = test: Antimicrobial activity against Pseudomonas aeruginosa after 24 hrs by twofold serial dilution method; method in brief: as §1
[1] = test system: Salmonella enterica subsp. enterica serovar Typhi str. CT18; test: Antimicrobial activity against Salmonella typhi after 24 hrs by twofold serial dilution method; method in brief: as §1
Klebsiella pneumoniae = test: Antimicrobial activity against Klebsiella pneumoniae after 24 hrs by twofold serial dilution method; method in brief: as §1
Candida albicans = test: Antimicrobial activity against Candida albicans after 72 to 96 hrs by twofold serial dilution method
Method in brief: (§2)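 Twofold serial broth dilution in Sabouraud dextrose broth at pH 5.6. Spores came from 1–7-day Sabouraud agar slants, final inoculum 1.1–1.5 × 10² cfu/mL. Compound stocks were 1 mg/mL in DMSO, diluted 1:5 into seeded broth, then six serial dilutions. Incubation was 28 ± 1 °C for 72–96 h, with growth and solvent controls. MIC was read visually; amphotericin B was the standard.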

Rhizopus = test: Antimicrobial activity against Rhizopus sp. after 72 to 96 hrs by twofold serial dilution method; method in brief: as §2
Aspergillus niger = test: Antimicrobial activity against Aspergillus niger after 72 to 96 hrs by twofold serial dilution method; method in brief: as §2
Aspergillus flavus = test: Antimicrobial activity against Aspergillus flavus after 72 to 96 hrs by twofold serial dilution method; method in brief: as §2
Mus musculus [2] = test: Analgesic activity in albino mouse assessed as inhibition of acetic acid-induced writhing response at 30 mg/kg, po administered 1 hr prior to acetic acid challenge relative to control
Method in brief: (§3)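 Albino mice of both sexes, 20–25 g, n = 6 per group. Doses of 30, 60 or 90 mg/kg were given orally as suspensions in 1% sodium CMC. 1 h later, 1% acetic acid in normal saline (10 mL/kg) was injected ip. Complete extension of either hind limb counted as a writhe. Counting started 5 min after injection and ran 30 min. Results are % inhibition = [1 − T/C] × 100 versus vehicle controls, mean ± SEM.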

Mus musculus [3] = test: Analgesic activity in albino mouse assessed as inhibition of acetic acid-induced writhing response at 60 mg/kg, po administered 1 hr prior to acetic acid challenge relative to control; method in brief: as §3
Mus musculus [4] = test: Analgesic activity in albino mouse assessed as inhibition of acetic acid-induced writhing response at 90 mg/kg, po administered 1 hr prior to acetic acid challenge relative to control; method in brief: as §3
Rattus norvegicus [5] = test: Antipyretic activity against brewer's yeast-induced hyperthermia in Wistar rat assessed as change in rectal temperature at 30 mg/kg, po after 30 mins
Method in brief: (§4)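 Wistar rats of both sexes, 200–250 g, received brewer's yeast in normal saline sc. Rectal temperature was taken with a digital thermometer (precision 0.1 °C). At 18 h, rats whose temperature had risen 0.3–0.5 °C were selected. Test compounds (30 or 60 mg/kg) or indomethacin (5 mg/kg) were given orally in 1% CMC; controls received vehicle only. Temperature was measured at 30, 60, 90, 120 and 150 min, mean ± SEM.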

Rattus norvegicus [6] = test: Antipyretic activity against brewer's yeast-induced hyperthermia in Wistar rat assessed as change in rectal temperature at 30 mg/kg, po after 60 mins; method in brief: as §4
Rattus norvegicus [7] = test: Antipyretic activity against brewer's yeast-induced hyperthermia in Wistar rat assessed as change in rectal temperature at 30 mg/kg, po after 90 mins; method in brief: as §4
Rattus norvegicus [8] = test: Antipyretic activity against brewer's yeast-induced hyperthermia in Wistar rat assessed as change in rectal temperature at 30 mg/kg, po after 120 mins; method in brief: as §4
Rattus norvegicus [9] = test: Antipyretic activity against brewer's yeast-induced hyperthermia in Wistar rat assessed as change in rectal temperature at 30 mg/kg, po after 150 mins; method in brief: as §4
Rattus norvegicus [10] = test: Antipyretic activity against brewer's yeast-induced hyperthermia in Wistar rat assessed as change in rectal temperature at 60 mg/kg, po after 30 mins; method in brief: as §4
Rattus norvegicus [11] = test: Antipyretic activity against brewer's yeast-induced hyperthermia in Wistar rat assessed as change in rectal temperature at 60 mg/kg, po after 60 mins; method in brief: as §4
Rattus norvegicus [12] = test: Antipyretic activity against brewer's yeast-induced hyperthermia in Wistar rat assessed as change in rectal temperature at 60 mg/kg, po after 90 mins; method in brief: as §4
Rattus norvegicus [13] = test: Antipyretic activity against brewer's yeast-induced hyperthermia in Wistar rat assessed as change in rectal temperature at 60 mg/kg, po after 120 mins; method in brief: as §4
Rattus norvegicus [14] = test: Antipyretic activity against brewer's yeast-induced hyperthermia in Wistar rat assessed as change in rectal temperature at 60 mg/kg, po after 150 mins; method in brief: as §4

SMILES | MIC (Staphylococcus aureus) | MIC (Escherichia coli) | MIC (Pseudomonas aeruginosa) | MIC [1] | MIC (Klebsiella pneumoniae) | MIC (Candida albicans) | MIC (Rhizopus) | MIC (Aspergillus niger) | MIC (Aspergillus flavus) | inhibition in vivo at 30 mg/kg (Mus musculus [2]) | inhibition in vivo at 60 mg/kg (Mus musculus [3]) | inhibition in vivo at 90 mg/kg (Mus musculus [4]) | Activity (Rattus norvegicus [5]) | Activity (Rattus norvegicus [6]) | Activity (Rattus norvegicus [7]) | Activity (Rattus norvegicus [8]) | Activity (Rattus norvegicus [9]) | Activity (Rattus norvegicus [10]) | Activity (Rattus norvegicus [11]) | Activity (Rattus norvegicus [12]) | other results
CC1C(=O)C(C)C(c2ccccc2)N(C(=O)CN2CCN(C)CC2)C1c1ccccc1 (configuration not stated) | 50 µg/mL (≈ 119 µM) | 100 µg/mL (≈ 238 µM) | 50 µg/mL (≈ 119 µM) | 25 µg/mL (≈ 59.6 µM) | 12.5 µg/mL (≈ 29.8 µM) | 100 µg/mL (≈ 238 µM) | 50 µg/mL (≈ 119 µM) | 50 µg/mL (≈ 119 µM) | 50 µg/mL (≈ 119 µM) | 17.4% | 24.1% | 13.9% | 38.11 °C | 38 °C | 38.95 °C | 38.85 °C | 38.7 °C | 38.1 °C | 37.95 °C | 37.9 °C | Activity (Rattus norvegicus [13]): 37.7 °C; Activity (Rattus norvegicus [14]): 37.55 °C
CC1C(=O)CC(c2ccc(Cl)cc2)N(C(=O)CN2CCN(C)CC2)C1c1ccc(Cl)cc1 (configuration not stated) | 50 µg/mL (≈ 105 µM) | 25 µg/mL (≈ 52.7 µM) | 6.25 µg/mL (≈ 13.2 µM) | 12.5 µg/mL (≈ 26.3 µM) | 25 µg/mL (≈ 52.7 µM) | 6.25 µg/mL (≈ 13.2 µM) | 12.5 µg/mL (≈ 26.3 µM) | 25 µg/mL (≈ 52.7 µM) | 50 µg/mL (≈ 105 µM) | 49.2% | 70.4% | 61.6% | 37.05 °C | 37.96 °C | 37.89 °C | 37.7 °C | 37.65 °C | 37.95 °C | 37.92 °C | 37.85 °C | Activity (Rattus norvegicus [13]): 37.65 °C; Activity (Rattus norvegicus [14]): 37.5 °C
CC1C(=O)C(C)C(c2ccc(Cl)cc2)N(C(=O)CN2CCN(C)CC2)C1c1ccc(Cl)cc1 (configuration not stated) | 6.25 µg/mL (≈ 12.8 µM) | 12.5 µg/mL (≈ 25.6 µM) | 12.5 µg/mL (≈ 25.6 µM) | 50 µg/mL (≈ 102 µM) | 6.25 µg/mL (≈ 12.8 µM) | 12.5 µg/mL (≈ 25.6 µM) | 6.25 µg/mL (≈ 12.8 µM) | 25 µg/mL (≈ 51.2 µM) | 25 µg/mL (≈ 51.2 µM) | 22.5% | 36.5% | 38.9% | 37.95 °C | 37.9 °C | 37.8 °C | 37.6 °C | 37.4 °C | 37.92 °C | 37.85 °C | 37.75 °C | Activity (Rattus norvegicus [13]): 37.55 °C; Activity (Rattus norvegicus [14]): 37.3 °C
COc1ccc(C2CC(=O)C(C)C(c3ccc(OC)cc3)N2C(=O)CN2CCN(C)CC2)cc1 (configuration not stated) | 100 µg/mL (≈ 215 µM) | 50 µg/mL (≈ 107 µM) | 50 µg/mL (≈ 107 µM) | 200 µg/mL (≈ 430 µM) | 100 µg/mL (≈ 215 µM) | 25 µg/mL (≈ 53.7 µM) | 50 µg/mL (≈ 107 µM) | 100 µg/mL (≈ 215 µM) | 50 µg/mL (≈ 107 µM) | 48.2% | 70.3% | 48% | 37.9 °C | 37.8 °C | 37.6 °C | 37.5 °C | 37.2 °C | 37.85 °C | 37.7 °C | 37.5 °C | Activity (Rattus norvegicus [13]): 37.3 °C; Activity (Rattus norvegicus [14]): 37.01 °C
CC(C)C1C(=O)CC(c2ccccc2)N(C(=O)CN2CCN(C)CC2)C1c1ccccc1 (configuration not stated) | 200 µg/mL (≈ 461 µM) | 100 µg/mL (≈ 231 µM) | 100 µg/mL (≈ 231 µM) | 50 µg/mL (≈ 115 µM) | 200 µg/mL (≈ 461 µM) | 200 µg/mL (≈ 461 µM) | 50 µg/mL (≈ 115 µM) | 100 µg/mL (≈ 231 µM) | 100 µg/mL (≈ 231 µM) | 5.6% | 18.1% | 2.2% | 38.15 °C | 38.1 °C | 38.01 °C | 38.96 °C | 38.9 °C | 38.05 °C | 38.01 °C | 38.95 °C | Activity (Rattus norvegicus [13]): 38.9 °C; Activity (Rattus norvegicus [14]): 38.75 °C
Cc1ccc(C2C(C)C(=O)C(C)C(c3ccc(C)cc3)N2C(=O)CN2CCN(C)CC2)cc1 (configuration not stated) | 50 µg/mL (≈ 112 µM) | 100 µg/mL (≈ 223 µM) | 25 µg/mL (≈ 55.9 µM) | 25 µg/mL (≈ 55.9 µM) | 12.5 µg/mL (≈ 27.9 µM) | 50 µg/mL (≈ 112 µM) | 25 µg/mL (≈ 55.9 µM) | 12.5 µg/mL (≈ 27.9 µM) | 12.5 µg/mL (≈ 27.9 µM) | 42.6% | 54.6% | 33.1% | 38.11 °C | 38.02 °C | 37.95 °C | 37.9 °C | 37.7 °C | 38.01 °C | 38.95 °C | 37.9 °C | Activity (Rattus norvegicus [13]): 37.8 °C; Activity (Rattus norvegicus [14]): 37.6 °C
